ChEMBL document CHEMBL3425449, “Identification of MK-8133: An orexin-2 selective receptor antagonist with favorable development properties” (Bioorg Med Chem Lett, 2015)
Converted amounts (≈) assume the structure as drawn. The source made the active and inactive calls. The calls are words filed in the database; no cut-off is given here.

Key:
Plasma [1] = assay: Stability in human plasma; format: ADME, cell-free
[2] = target: T1, Orexin/Hypocretin receptor type 1 (Homo sapiens, UniProt O43613); assay: Antagonist activity against human OX1R expressed in CHOK1 cells assessed as inhibition of orexin A-induced […] Ca2+ mobilization by FLIPR assay; format: functional, cell-based, CHO-K1
T1 sequence (O43613 whole entry): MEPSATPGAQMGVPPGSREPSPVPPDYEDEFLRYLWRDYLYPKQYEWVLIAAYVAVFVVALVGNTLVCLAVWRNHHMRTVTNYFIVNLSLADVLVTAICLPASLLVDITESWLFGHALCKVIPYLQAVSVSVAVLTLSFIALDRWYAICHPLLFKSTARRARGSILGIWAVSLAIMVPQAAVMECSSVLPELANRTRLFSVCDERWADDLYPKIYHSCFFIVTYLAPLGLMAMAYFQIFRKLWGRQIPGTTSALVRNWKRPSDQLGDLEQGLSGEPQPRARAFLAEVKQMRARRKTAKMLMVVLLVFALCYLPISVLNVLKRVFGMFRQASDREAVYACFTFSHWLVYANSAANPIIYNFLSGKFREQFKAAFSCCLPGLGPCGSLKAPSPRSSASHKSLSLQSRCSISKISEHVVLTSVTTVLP
Procedure, shortened: (§1)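 Cell-based FLIPR assay measuring Ca2+ flux as the functional read-out of orexin receptor antagonism. Target is the human orexin receptor expressed in CHO-K1 cells.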

Orexin receptor type 2 = target: T2, Orexin receptor type 2 (Homo sapiens, UniProt O43614); assay: Antagonist activity against human OX2R expressed in CHOK1 cells assessed as inhibition of orexin A-induced […] Ca2+ mobilization by FLIPR assay; format: functional, cell-based, CHO-K1; procedure, shortened: as §1
T2 sequence (O43614 whole entry): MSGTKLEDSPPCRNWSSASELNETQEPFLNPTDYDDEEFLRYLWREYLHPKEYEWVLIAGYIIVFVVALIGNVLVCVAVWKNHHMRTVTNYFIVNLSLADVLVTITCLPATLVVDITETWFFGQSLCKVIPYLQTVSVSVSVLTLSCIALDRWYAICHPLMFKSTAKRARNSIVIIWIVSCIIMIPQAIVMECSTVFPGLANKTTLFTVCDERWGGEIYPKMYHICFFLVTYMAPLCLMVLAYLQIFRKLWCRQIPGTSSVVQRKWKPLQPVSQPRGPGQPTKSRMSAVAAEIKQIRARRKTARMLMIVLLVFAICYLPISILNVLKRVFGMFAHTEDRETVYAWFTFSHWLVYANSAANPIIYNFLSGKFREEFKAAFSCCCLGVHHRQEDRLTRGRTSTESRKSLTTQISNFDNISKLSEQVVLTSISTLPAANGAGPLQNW

[3] = Solubility of the compound at pH 7; format: physicochemical; conditions: buffer, read-out: solubility
Plasma [4] = assay: Stability in rat plasma; format: ADME, cell-free
[5] = Lipophilicity, log D of the compound by HPLC method; format: physicochemical; conditions: read-out: logD
[6] = Intrinsic clearance in human microsomes; format: ADME, Microsome
CHO-K1 = assay: Selectivity index, ratio of IC50 for human OX1R expressed in CHOK1 cells to IC50 for human OX2R expressed in CHOK1 cells by FLIPR assay; format: cell-based
Procedure, shortened: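 Ratio of OX1R FLIPR IC50 to OX2R FLIPR IC50. Both come from Ca2+-flux assays on human orexin receptors expressed in CHO-K1 cells, each averaged over n ≥ 2 experiments.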

[7] = Clearance in dog at 10 mg/kg, po or 2 mg/kg, iv; format: ADME, organism-based, Canis lupus familiaris; conditions: in vivo
Procedure, shortened: (§2)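 Dog pharmacokinetics determined after intravenous and oral administration.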

Canis familiaris [8] = assay: Sleep promoting activity in beagle dog assessed as increase in REM2 sleep at 0.01 and 0.05 mg/kg, po dosed for 5 consecutive days; format: functional, organism-based; parameters: dose 0.05 mg/kg; conditions: Canis lupus familiaris, in the assay text read “NREM2 sleep” for “REM2 sleep”
Procedure, shortened: (§3)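 Beagles implanted with radio-telemetry ECoG/EMG transmitters received 0.01 and 0.05 mg/kg po or vehicle (20% Vitamin E TPGS). Balanced cross-over design over 5 consecutive days. Active wake, NREM I, NREM II (including delta sleep) and REM were scored as mean within-subject change versus vehicle.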

Canis familiaris [9] = assay: Sleep promoting activity in beagle dog assessed as increase in REM sleep at 0.01 and 0.05 mg/kg, po dosed for 5 consecutive days; format: functional, organism-based; parameters: dose 0.05 mg/kg; conditions: Canis lupus familiaris; procedure, shortened: as §3
[10] = Solubility of the compound at pH 7.4; format: physicochemical; conditions: buffer
Mus musculus [11] = assay: Sleep promoting activity in OX2R knock out mouse with targeted disruption of the Hcrtr2 gene assessed as effect on REM sleep at 30 mg/kg, po dosed for 5 consecutive days measured after 1 hr; format: functional, organism-based; parameters: dose 30 mg/kg
Procedure, shortened: (§4)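 Sleep architecture recorded in ambulatory mice (wild-type N = 7; OX2R KO N = 6) implanted with radio-telemetry transmitters for ECoG and EMG. Compound given at 30 mg/kg po; vehicle was 20% Vitamin E TPGS po. Balanced cross-over design over 5 consecutive treatment days. Read-out is mean within-subject change versus vehicle in active wake, SWS and REM.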

Rattus norvegicus [12] = assay: Sleep promoting activity in rat assessed as reduction of active wake at 1 and 3 mg/kg, po dosed for 3 consecutive days measured after 2 hrs; format: functional, organism-based; parameters: dose 3 mg/kg
Procedure, shortened: (§5)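 Rats implanted with radio-telemetry ECoG/EMG transmitters and recorded while ambulatory. Dosed at 1 and 3 mg/kg po or with vehicle (20% Vitamin E TPGS) in a balanced cross-over over 3 consecutive days. Active wake, SWS and REM were scored in the 2 h after dosing as within-subject change versus vehicle.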

Homo sapiens = organism: Homo sapiens; assay: Inhibition of CYP450 (unknown origin)
[13] = Unbound fraction in human plasma at 1 uM; format: ADME, cell-free
Procedure, shortened: (§6)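 Plasma protein binding measured at a compound concentration of 1 µM. Reported as percent unbound fraction in human, rat, dog and monkey plasma.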

Mus musculus [14] = assay: Sleep promoting activity in mouse assessed as reduction of active wake at 30 mg/kg, po dosed for 5 consecutive days measured after 1 hr; format: functional, organism-based; parameters: dose 30 mg/kg; procedure, shortened: as §4
[15] = Clearance in Wistar Han rat at 10 mg/kg, po or 2 mg/kg, iv; format: ADME, organism-based; conditions: in vivo
Procedure, shortened: (§7)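 Pharmacokinetics in Wistar Han rats (n = 2) after intravenous and oral dosing. Oral dose was 10 mg/kg in PEG400:Tween80/water 40:10:50. IV dose was 2 mg/kg in DMSO/PEG400/water 20:60:20.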

[16] = Volume of distribution at steady state in dog at 10 mg/kg, po or 2 mg/kg, iv; format: ADME, organism-based, Canis lupus familiaris; conditions: in vivo, read-out: Vdss; procedure, shortened: as §2
Mus musculus [17] = assay: Sleep promoting activity in mouse assessed as effect on REM sleep at 30 mg/kg, po dosed for 5 consecutive days measured after 1 hr; format: functional, organism-based; parameters: dose 30 mg/kg; procedure, shortened: as §4
[18] = Unbound fraction in rat plasma at 1 uM; format: ADME, cell-free; procedure, shortened: as §6
Mus musculus [19] = assay: Sleep promoting activity in OX2R knock out mouse with targeted disruption of the Hcrtr2 gene assessed as effect on active wake at 30 mg/kg, po dosed for 5 consecutive days measured after 1 hr; format: functional, organism-based; parameters: dose 30 mg/kg; procedure, shortened: as §4
Canis familiaris [20] = assay: Sleep promoting activity in beagle dog assessed as increase in non-REM NREM1 sleep at 0.01 and 0.05 mg/kg, po dosed for 5 consecutive days; format: functional, organism-based; parameters: dose 0.05 mg/kg; conditions: Canis lupus familiaris; procedure, shortened: as §3
P-gp [21] = assay: Substrate activity at rat P-gp assessed as efflux ratio in cell based assay; format: ADME; conditions: not told
[22] = Induction of CYP450 (unknown origin); format: ADME; conditions: human
[23] = Volume of distribution at steady state in Wistar Han rat at 10 mg/kg, po or 2 mg/kg, iv; format: ADME, organism-based; conditions: in vivo, read-out: Vdss; procedure, shortened: as §7
[24] = Ratio of drug level in CSF to plasma in rat; format: ADME; conditions: CSF and plasma
[25] = Half life in Wistar Han rat at 10 mg/kg, po or 2 mg/kg, iv; format: ADME, organism-based; conditions: in vivo; procedure, shortened: as §7
Canis familiaris [26] = assay: Sleep promoting activity in beagle dog assessed as reduction of active wake at 0.01 and 0.05 mg/kg, po dosed for 5 consecutive days; format: functional, organism-based; parameters: dose 0.05 mg/kg; conditions: Canis lupus familiaris; procedure, shortened: as §3
Rattus norvegicus [27] = assay: Sleep promoting activity in rat assessed as increase in REM sleep at 1 and 3 mg/kg, po dosed for 3 consecutive days measured after 2 hrs; format: functional, organism-based; parameters: dose 3 mg/kg; procedure, shortened: as §5
Rattus norvegicus [28] = assay: Sleep promoting activity in rat assessed as increase in slow wave sleep at 1 and 3 mg/kg, po dosed for 3 consecutive days measured after 2 hrs; format: functional, organism-based; parameters: dose 3 mg/kg; procedure, shortened: as §5
Canis familiaris [29] = assay: Sleep promoting activity in beagle dog assessed as increase in delta sleep at 0.01 and 0.05 mg/kg, po dosed for 5 consecutive days; format: functional, organism-based; parameters: dose 0.05 mg/kg; conditions: Canis lupus familiaris; procedure, shortened: as §3
[30] = Oral bioavailability in Wistar Han rat at 10 mg/kg; format: ADME, organism-based; conditions: in vivo; procedure, shortened: as §7
[31] = Unbound fraction in dog plasma at 1 uM; format: ADME, cell-free, Canis lupus familiaris; procedure, shortened: as §6
[32] = Half life in dog at 10 mg/kg, po or 2 mg/kg, iv; format: ADME, organism-based, Canis lupus familiaris; conditions: in vivo; procedure, shortened: as §2
[33] = Permeability in pig LLC-PK1 cells; format: ADME, cell-based, Sus scrofa; conditions: read-out: permeability
Procedure, shortened: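 Passive permeability measured in LLC-PK1 cells and expressed in cm/s.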

Mus musculus [34] = assay: Sleep promoting activity in OX2R knock out mouse with targeted disruption of the Hcrtr2 gene assessed as effect on slow wave sleep at 30 mg/kg, po dosed for 5 consecutive days measured after 1 hr; format: functional, organism-based; parameters: dose 30 mg/kg; procedure, shortened: as §4
Mus musculus [35] = assay: Sleep promoting activity in mouse assessed as increase in slow wave sleep at 30 mg/kg, po dosed for 5 consecutive days measured after 1 hr; format: functional, organism-based; parameters: dose 30 mg/kg; procedure, shortened: as §4
[36] = Unbound fraction in monkey plasma at 1 uM; format: ADME, cell-free, Macaca mulatta; conditions: rhesus monkey; procedure, shortened: as §6
P-gp [37] = assay: Substrate activity at human P-gp assessed as efflux ratio in cell based assay; format: ADME; conditions: not told
[38] = Oral bioavailability in dog at 10 mg/kg; format: ADME, organism-based, Canis lupus familiaris; conditions: in vivo; procedure, shortened: as §2

SMILES: COC(=O)c1ccccc1C(=O)N1C[C@H](Oc2cc(C#N)ccn2)CC[C@H]1C
- Stability (Plasma [1]): Unstable
- IC50 [2]: 10 µM
- IC50 (Orexin receptor type 2): 21 nM
- solubility [3]: 151 µM (≈ 57.3 µg/mL)
- Stability (Plasma [4]): Unstable
- logD [5]: 2.9
- CLint scaled [6]: < 16 mL/min/kg
- Ratio IC50 (CHO-K1): > 490

SMILES: C[C@@H]1CC[C@@H](Oc2cc(C#N)ccn2)CN1C(=O)c1ccccc1-c1ncccn1
- clearance [7]: 15 mL/min/kg
- Activity (Canis familiaris [8]): Dose-dependent effect
- Activity (Canis familiaris [9]): Active
- solubility [10]: 250 µg/mL (≈ 626 µM)
- Activity (Mus musculus [11]): inactive
- Activity (Rattus norvegicus [12]): Active
- inhibition (Homo sapiens): inactive
- IC50 [2]: 4.9 µM
- fraction unbound at 1 µM [13]: 0.028
- Activity (Mus musculus [14]): Active
- clearance [15]: 37 mL/min/kg
- Vd [16]: 0.97 L/kg
- Activity (Mus musculus [17]): inactive
- fraction unbound at 1 µM [18]: 0.076
- Activity (Mus musculus [19]): inactive
- Activity (Canis familiaris [20]): Dose-dependent effect
- efflux ratio (P-gp [21]): 2.3
- Activity [22]: Not Active
- Vd [23]: 1.3 L/kg
- Kp [24]: 0.1
- half-life [25]: 258 min
- solubility [3]: 183 µM (≈ 73.1 µg/mL)
- Activity (Canis familiaris [26]): Dose-dependent effect
- Activity (Rattus norvegicus [27]): Active
- Activity (Rattus norvegicus [28]): Active
- logD [5]: 2.9
- Activity (Canis familiaris [29]): Dose-dependent effect
- bioavailability [30]: 80%
- CLint scaled [6]: 17 mL/min/kg
- fraction unbound at 1 µM [31]: 0.166
- half-life [32]: 48 min
- Papp [33]: 33 ×10⁻⁶ cm/s
- Activity (Mus musculus [34]): inactive
- Activity (Mus musculus [35]): Active
- fraction unbound at 1 µM [36]: 0.239
- efflux ratio (P-gp [37]): 0.7
- Ratio IC50 (CHO-K1): 174
- bioavailability [38]: 53%
